Reference: ChEMBL document CHEMBL4842338, “System-oriented optimization of multi-target 2,6-diaminopurine derivatives: Easily accessible broad-spectrum antivirals active against flaviviruses, influenza virus and SARS-CoV-2” (Eur J Med Chem, 2021)
Activity calls are given as the source filed them. The calls are words filed in the database; no cut-off is given here.

How the values were obtained:
[1] = Cytotoxicity against human Huh-7 cells assessed as reduction in cell viability by Celltiter-Glo luminescent cell viability assay; format: cell-based; conditions: Huh-7 cells
Outline: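 Compound-exposed cells assessed by CellTiter-Glo luminescence versus DMSO control; CC50 from dose-response.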

dengue virus type 2 [2] = test: Antiviral activity against Dengue virus serotype 2 New Guinea C infected in pre-seeded Huh-7 cells assessed as inhibition of viral replication incubated for 72 hrs by immunodetection based secondary yield reduction assay; format: functional, organism-based; conditions: Dengue virus, New Guinea C, Huh-7, 72 h; read-out: IC50
dengue virus type 2 [3] = test: Antiviral activity against Dengue virus serotype 2 New Guinea C infected in pre-seeded Huh-7 cells assessed as inhibition of viral replication incubated for 72 hrs by immunodetection based direct yield reduction assay; format: functional, organism-based; conditions: Dengue virus, New Guinea C, Huh-7, 72 h; read-out: IC50
[4] = Selectivity index, ratio of CC50 for human Huh-7 cells to IC50 for Dengue virus serotype 2 New Guinea C infected in pre-seeded Huh-7 cells assessed as inhibition of viral replication incubated for 72 hrs by immunodetection based secondary yield reduction assay; format: toxicity, cell-based; conditions: read-out: Selectivity Index
[5] = Selectivity index, ratio of CC50 for human Huh-7 cells to IC50 for Dengue virus serotype 2 New Guinea C infected in pre-seeded Huh-7 cells assessed as inhibition of viral replication incubated for 72 hrs by immunodetection based direct yield reduction assay; format: toxicity, cell-based; conditions: read-out: Selectivity Index
Outline: (§1)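 Direct yield reduction in Huh7 cells (7000/well), infected with 50 TCID₅₀ of DENV or ZIKV, or 25 TCID₅₀ of WNV. Adsorption 1 h at 37 °C, then virus removed and serial compound dilutions added. Incubated 72 h (DENV, ZIKV) or 48 h (WNV). Viral antigen immunodetected on the monolayer. IC₅₀ by non-linear regression, mean of three experiments. SI = CC₅₀ (Huh7, CellTiter-Glo luminescence)/IC₅₀.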

[6] = Selectivity index, ratio of CC50 for human Huh-7 cells to IC50 for Dengue virus serotype 2 New Guinea C infected in pre-seeded Huh-7 cells assessed as inhibition of viral replication incubated for 72 hrs by immunodetection based plaque reduction assay; format: toxicity, cell-based; conditions: read-out: Selectivity Index
Zika virus [7] = test: Antiviral activity against Zika virus H/PF/2013 infected in pre-seeded Huh-7 cells assessed as inhibition of viral replication incubated for 72 hrs by immunodetection based secondary yield reduction assay; format: functional, organism-based; conditions: H/PF/2013, Huh-7, 72 h
Zika virus [8] = test: Antiviral activity against Zika virus H/PF/2013 infected in pre-seeded Huh-7 cells assessed as inhibition of viral replication incubated for 72 hrs by immunodetection based direct yield reduction assay; format: functional, organism-based; conditions: H/PF/2013, Huh-7, 72 h; outline: as §1
Zika virus [9] = test: Antiviral activity against Zika virus H/PF/2013 infected in pre-seeded Huh-7 cells assessed as inhibition of viral replication incubated for 72 hrs by immunodetection based plaque reduction assay; format: functional, organism-based; conditions: H/PF/2013, Huh-7, 72 h
[10] = Selectivity index, ratio of CC50 for human Huh-7 cells to IC50 for Zika virus H/PF/2013 infected in pre-seeded Huh-7 cells assessed as inhibition of viral replication incubated for 72 hrs by immunodetection based secondary yield reduction assay; format: toxicity, cell-based; conditions: read-out: Selectivity Index
[11] = Selectivity index, ratio of CC50 for human Huh-7 cells to IC50 for Zika virus H/PF/2013 infected in pre-seeded Huh-7 cells assessed as inhibition of viral replication incubated for 72 hrs by immunodetection based direct yield reduction assay; format: toxicity, cell-based; conditions: read-out: Selectivity Index; outline: as §1
[12] = Selectivity index, ratio of CC50 for human Huh-7 cells to IC50 for Zika virus H/PF/2013 infected in pre-seeded Huh-7 cells assessed as inhibition of viral replication incubated for 72 hrs by immunodetection based plaque reduction assay; format: toxicity, cell-based; conditions: read-out: Selectivity Index
West Nile virus [13] = test: Antiviral activity against West Nile virus lineage 1 (Italy/2009) infected in pre-seeded Huh-7 cells assessed as inhibition of viral replication incubated for 48 hrs by immunodetection based direct yield reduction assay; format: functional, organism-based; conditions: West Nile virus, lineage 1 (Italy/2009), Huh-7, 48 h; read-out: IC50
West Nile virus [14] = test: Antiviral activity against West Nile virus lineage 1 (Italy/2009) infected in pre-seeded Huh-7 cells assessed as inhibition of viral replication incubated for 48 hrs by immunodetection based plaque reduction assay; format: functional, organism-based; conditions: Huh-7, 48 h
[15] = Selectivity index, ratio of CC50 for human Huh-7 cells to IC50 for West Nile virus lineage 1 (Italy/2009) infected in pre-seeded Huh-7 cells assessed as inhibition of viral replication incubated for 48 hrs by immunodetection based direct yield reduction assay; format: toxicity, cell-based; conditions: read-out: Selectivity Index; outline: as §1
[16] = Selectivity index, ratio of CC50 for human Huh-7 cells to IC50 for West Nile virus lineage 1 (Italy/2009) infected in pre-seeded Huh-7 cells assessed as inhibition of viral replication incubated for 48 hrs by immunodetection based plaque reduction assay; format: toxicity, cell-based; conditions: read-out: Selectivity Index
Huh-7 [17] = test: Effect on formation of DENV replication complex in human Huh-7 cells assessed as reduction in expression of NS3 at 100 uM measured after 8 to 24 hrs by DAPI staining based confocal microscopy analysis; format: functional, cell-based; conditions: time 8-24 hrs
Outline: (§2)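 Huh-7 cells (1 × 10⁴) on coverslips infected with DENV-2 (MOI 0.05), treated (100 or 50 μM as listed), fixed in 4% paraformaldehyde at 8, 12, 16, 24 h; anti-NS3/anti-NS5 with Alexa 488/568 secondaries, DAPI; confocal, 5 random fields at 40×; % positive cells; 2-way ANOVA with Dunnett.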

Huh-7 [18] = test: Effect on formation of DENV replication complex in human Huh-7 cells assessed as reduction in expression of NS5 at 100 uM measured after 8 to 24 hrs by DAPI staining based confocal microscopy analysis; format: functional, cell-based; conditions: time 8-24 hrs; outline: as §2
Huh-7 [19] = test: Effect on formation of DENV replication complex in human Huh-7 cells assessed as reduction in NS5 translocation into nucleus at 100 uM measured after 16 to 24 hrs by DAPI staining based confocal microscopy analysis; format: functional, cell-based; conditions: time 16-24 hrs; outline: as §2
Huh-7 [20] = test: Effect on formation of DENV replication complex in human Huh-7 cells assessed as reduction NS3 translocation into cytoplasm at 100 uM measured after 16 to 24 hrs by DAPI staining based confocal microscopy analysis; format: functional, cell-based; conditions: time 16-24 hrs; outline: as §2

CC(C)OC(=O)[C@H](C)N[P@](=O)(OC[C@H]1O[C@@H](n2ccc(=O)[nH]c2=O)[C@](C)(F)[C@@H]1O)Oc1ccccc1 [SOFOSBUVIR]
CC50 [1]: 200000 nM
IC50 (dengue virus type 2 [2]): 4700 nM
IC50 (dengue virus type 2 [3]): 4600 nM
selectivity ratio at 72 h [4]: 42
selectivity ratio at 72 h [5]: 43
selectivity ratio at 72 h [6]: 50
IC50 (Zika virus [7]): 3200 nM
IC50 (Zika virus [8]): 2700 nM
IC50 (Zika virus [9]): 2000 nM
selectivity ratio at 72 h [10]: 62
selectivity ratio at 72 h [11]: 74
selectivity ratio at 72 h [12]: 100
IC50 (West Nile virus [13]): 1700 nM
IC50 (West Nile virus [14]): 1200 nM
selectivity ratio at 48 h [15]: 117
selectivity ratio at 48 h [16]: 166
Activity (Huh-7 [17]): Active
Activity (Huh-7 [18]): Active
Activity (Huh-7 [19]): Active
Activity (Huh-7 [20]): inactive
